Laboratory results reported in ChEMBL document CHEMBL2384929, “Synthesis and biological evaluation of fluoro analogues of antimitotic phenstatin” (Bioorg Med Chem, 2013).

test system: SF-268; assay: Cytotoxicity against human SF268 cells assessed as growth inhibition after 48 hrs by SRB assay; format: functional; details: SF-268, 48 h
Summary of the method: (§1)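 Run in the NCI 60 human tumour cell line panel. Cells exposed for 48 h, growth read by sulforhodamine B. Compounds were first screened at a single 10 µM dose, and those meeting preset threshold inhibition criteria went on to the 5-dose screen. GI50 is the molar concentration giving 50% growth inhibition.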

SMILES | GI50
COc1cc(C(=O)c2cc(OC)c(OC)c(OC)c2)c(OC)cc1F | 748 nM

species on record: Ovis aries; assay: Inhibition of sheep brain tubulin assembly at 100 uM by DAPI staining-based fluorescence assay; details: not given
Summary of the method: (§2)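 Tubulin from sheep brain, purified by two assembly–disassembly cycles, at about 2–3 mg/mL in 0.1 M MES, 0.5 mM MgCl2, 1 mM EGTA, 1 mM GTP, pH 6.6. Assembly followed by DAPI fluorescence at 37 °C. Single-point inhibition tested at 100 µM. IC50 is the concentration halving the assembly rate relative to no compound, mean of two experiments, with reference inhibitors run the same day.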

SMILES | inhibition
COc1cc(C(=O)c2cc(OC)c(OC)c(OC)c2)c(OC)cc1F | 77%

test system: HL-60(TB); assay: Cytotoxicity against human HL-60(TB) cells assessed as growth inhibition after 48 hrs by SRB assay; format: functional; details: HL-60, 48 h
Summary of the method: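 NCI 60-human-cancer-cell-line screen; only compounds meeting predetermined threshold inhibition criteria in the single-dose test went on to the 5-dose screen. Cells exposed for 48 h and growth read by sulforhodamine B assay. GI50 is the molar concentration giving 50% growth inhibition of tumour cells.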

SMILES | GI50
COc1cc(C(=O)c2cc(OC)c(OC)c(OC)c2)c(OC)cc1F | 203 nM

test system: SW-620; assay: Cytotoxicity against human SW620 cells assessed as growth inhibition after 48 hrs by SRB assay; format: functional; details: SW-620, 48 h; summary of the method: as §1

SMILES | GI50
COc1cc(C(=O)c2cc(OC)c(OC)c(OC)c2)c(OC)cc1F | 63 nM

test system: Hs-578T; assay: Cytotoxicity against human Hs578T cells assessed as growth inhibition after 48 hrs by SRB assay; format: functional; details: not given; summary of the method: as §1

SMILES | GI50
COc1cc(C(=O)c2cc(OC)c(OC)c(OC)c2)c(OC)cc1F | 194 nM

test system: NCI/ADR-RES; assay: Cytotoxicity against human NCI/ADR-RES cells assessed as growth inhibition after 48 hrs by SRB assay; format: functional; details: not given; summary of the method: as §1

SMILES | GI50
COc1cc(C(=O)c2cc(OC)c(OC)c(OC)c2)c(OC)cc1F | 68 nM

test system: SR; assay: Cytotoxicity against human SR cells assessed as growth inhibition after 48 hrs by SRB assay; format: functional; details: not given; summary of the method: as §1

SMILES | GI50
COc1cc(C(=O)c2cc(OC)c(OC)c(OC)c2)c(OC)cc1F | 43 nM

test system: SN12C; assay: Cytotoxicity against human SN12C cells assessed as growth inhibition after 48 hrs by SRB assay; format: functional; details: not given; summary of the method: as §1

SMILES | GI50
COc1cc(C(=O)c2cc(OC)c(OC)c(OC)c2)c(OC)cc1F | 602 nM

test system: DU-145; assay: Cytotoxicity against human DU145 cells assessed as growth inhibition after 48 hrs by SRB assay; format: functional; details: DU-145, 48 h; summary of the method: as §1

SMILES | GI50
COc1cc(C(=O)c2cc(OC)c(OC)c(OC)c2)c(OC)cc1F | 257 nM

test system: NCI-H522; assay: Cytotoxicity against human NCI-H522 cells assessed as growth inhibition after 48 hrs by SRB assay; format: functional; details: NCI-H522, 48 h; summary of the method: as §1

SMILES | GI50
COc1cc(C(=O)c2cc(OC)c(OC)c(OC)c2)c(OC)cc1F | 102 nM

test system: SK-OV-3; assay: Cytotoxicity against human SKOV3 cells assessed as growth inhibition after 48 hrs by SRB assay; format: functional; details: SK-OV-3, 48 h; summary of the method: as §1

SMILES | GI50
COc1cc(C(=O)c2cc(OC)c(OC)c(OC)c2)c(OC)cc1F | 213 nM

test system: HCT-15; assay: Cytotoxicity against human HCT15 cells assessed as growth inhibition after 48 hrs by SRB assay; format: functional; details: HCT-15, 48 h; summary of the method: as §1

SMILES | GI50
COc1cc(C(=O)c2cc(OC)c(OC)c(OC)c2)c(OC)cc1F | 55 nM

test system: MDA-MB-435; assay: Cytotoxicity against human MDA-MB-435 cells assessed as growth inhibition after 48 hrs by SRB assay; format: functional; details: MDA-MB-435, 48 h; summary of the method: as §1

SMILES | GI50
COc1cc(C(=O)c2cc(OC)c(OC)c(OC)c2)c(OC)cc1F | 25 nM

test system: PC-3; assay: Cytotoxicity against human PC3 cells assessed as growth inhibition after 48 hrs by SRB assay; format: functional; details: PC-3, 48 h; summary of the method: as §1

SMILES | GI50
COc1cc(C(=O)c2cc(OC)c(OC)c(OC)c2)c(OC)cc1F | 207 nM

test system: Malme-3M; assay: Cytotoxicity against human MALME-3M cells assessed as growth inhibition after 48 hrs by SRB assay; format: functional; details: not given; summary of the method: as §1

SMILES | GI50
COc1cc(C(=O)c2cc(OC)c(OC)c(OC)c2)c(OC)cc1F | 433 nM

test system: MDA-MB-231; assay: Cytotoxicity against human MDA-MB-231 cells assessed as growth inhibition after 48 hrs by SRB assay; format: functional; details: MDA-MB-231, 48 h; summary of the method: as §1

SMILES | GI50
COc1cc(C(=O)c2cc(OC)c(OC)c(OC)c2)c(OC)cc1F | 388 nM

test system: not listed separately; assay: Inhibition of sheep brain tubulin assembly by DAPI staining-based fluorescence assay; parameters: species or system Ovis aries; details: not given; summary of the method: as §2

SMILES | IC50
COc1cc(C(=O)c2cc(OC)c(OC)c(OC)c2)c(OC)cc1F | 24000 nM

test system: BT-549; assay: Cytotoxicity against human BT549 cells assessed as growth inhibition after 48 hrs by SRB assay; format: functional; details: BT-549, 48 h; summary of the method: as §1

SMILES | GI50
COc1cc(C(=O)c2cc(OC)c(OC)c(OC)c2)c(OC)cc1F | 365 nM

test system: KM12; assay: Cytotoxicity against human KM12 cells assessed as growth inhibition after 48 hrs by SRB assay; format: functional; details: KM12, 48 h; summary of the method: as §1

SMILES | GI50
COc1cc(C(=O)c2cc(OC)c(OC)c(OC)c2)c(OC)cc1F | 50 nM

test system: K562; assay: Cytotoxicity against human K562 cells assessed as growth inhibition after 48 hrs by SRB assay; format: functional; details: K562, 48 h; summary of the method: as §1

SMILES | GI50
COc1cc(C(=O)c2cc(OC)c(OC)c(OC)c2)c(OC)cc1F | 46 nM

test system: ACHN; assay: Cytotoxicity against human ACHN cells assessed as growth inhibition after 48 hrs by SRB assay; format: functional; details: not given; summary of the method: as §1

SMILES | GI50
COc1cc(C(=O)c2cc(OC)c(OC)c(OC)c2)c(OC)cc1F | 693 nM

test system: NCI-H460; assay: Cytotoxicity against human NCI-H460 cells assessed as growth inhibition after 48 hrs by SRB assay; format: functional; details: NCI-H460, 48 h; summary of the method: as §1

SMILES | GI50
COc1cc(C(=O)c2cc(OC)c(OC)c(OC)c2)c(OC)cc1F | 115 nM

test system: CCRF-CEM; assay: Cytotoxicity against human CCRF-CEM cells assessed as growth inhibition after 48 hrs by SRB assay; format: functional; details: not given; summary of the method: as §1

SMILES | GI50
COc1cc(C(=O)c2cc(OC)c(OC)c(OC)c2)c(OC)cc1F | 192 nM

test system: NCI-H23; assay: Cytotoxicity against human NCI-H23 cells assessed as growth inhibition after 48 hrs by SRB assay; format: functional; details: NCI-H23, 48 h; summary of the method: as §1

SMILES | GI50
COc1cc(C(=O)c2cc(OC)c(OC)c(OC)c2)c(OC)cc1F | 421 nM

test system: SF-539; assay: Cytotoxicity against human SF539 cells assessed as growth inhibition after 48 hrs by SRB assay; format: functional; details: SF-539, 48 h; summary of the method: as §1

SMILES | GI50
COc1cc(C(=O)c2cc(OC)c(OC)c(OC)c2)c(OC)cc1F | 164 nM

test system: SNB-75; assay: Cytotoxicity against human SNB75 cells assessed as growth inhibition after 48 hrs by SRB assay; format: functional; details: SNB-75, 48 h; summary of the method: as §1

SMILES | GI50
COc1cc(C(=O)c2cc(OC)c(OC)c(OC)c2)c(OC)cc1F | 109 nM

test system: M14; assay: Cytotoxicity against human M14 cells assessed as growth inhibition after 48 hrs by SRB assay; format: functional; details: M14, 48 h; summary of the method: as §1

SMILES | GI50
COc1cc(C(=O)c2cc(OC)c(OC)c(OC)c2)c(OC)cc1F | 72 nM

test system: OVCAR-3; assay: Cytotoxicity against human OVCAR3 cells assessed as growth inhibition after 48 hrs by SRB assay; format: functional; details: OVCAR-3, 48 h; summary of the method: as §1

SMILES | GI50
COc1cc(C(=O)c2cc(OC)c(OC)c(OC)c2)c(OC)cc1F | 45 nM

test system: RXF 393; assay: Cytotoxicity against human RXF393 cells assessed as growth inhibition after 48 hrs by SRB assay; format: functional; details: RXF 393, 48 h; summary of the method: as §1

SMILES | GI50
COc1cc(C(=O)c2cc(OC)c(OC)c(OC)c2)c(OC)cc1F | 144 nM

test system: SNB-19; assay: Cytotoxicity against human SNB19 cells assessed as growth inhibition after 48 hrs by SRB assay; format: functional; details: SNB-19, 48 h; summary of the method: as §1

SMILES | GI50
COc1cc(C(=O)c2cc(OC)c(OC)c(OC)c2)c(OC)cc1F | 419 nM
